Screens as filed in PubChem.
Most compounds without a hit are left out; they make up all but 1.3% or so of the library.
G6PDH counter: L. mesenteroides G6PDH inhibition counter-screen; 200,000 tested, 0.12% active; inhibition, % at 5 µM; Purified L. mesenteroides G6PDH, diaphorase/resazurin coupled fluorescence, 45 min; in the data active means inhibition above about 50%
TbHK1 inh: T. brucei hexokinase 1 inhibition. AID 1430. 220,000 tested, 0.11% active. recombinant TbHK1, G6PDH-coupled NADH A340. inhibition, % at 10 µM;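 active means inhibition of 50% or more in the single-dose primary screen; inactive means inhibition below 50%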
HKDC1 inhibitor: inhibitors of human hexokinase HKDC1; 340,000 tested, 0.16% active; inhibition, % at 20 µM; recombinant HKDC1, G6PDH/diaphorase resazurin coupled fluorescence;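 active means inhibition above about 35% when tested at 20 µM, limit read from the data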
Target sequence (Q2TB90 whole entry, looked up): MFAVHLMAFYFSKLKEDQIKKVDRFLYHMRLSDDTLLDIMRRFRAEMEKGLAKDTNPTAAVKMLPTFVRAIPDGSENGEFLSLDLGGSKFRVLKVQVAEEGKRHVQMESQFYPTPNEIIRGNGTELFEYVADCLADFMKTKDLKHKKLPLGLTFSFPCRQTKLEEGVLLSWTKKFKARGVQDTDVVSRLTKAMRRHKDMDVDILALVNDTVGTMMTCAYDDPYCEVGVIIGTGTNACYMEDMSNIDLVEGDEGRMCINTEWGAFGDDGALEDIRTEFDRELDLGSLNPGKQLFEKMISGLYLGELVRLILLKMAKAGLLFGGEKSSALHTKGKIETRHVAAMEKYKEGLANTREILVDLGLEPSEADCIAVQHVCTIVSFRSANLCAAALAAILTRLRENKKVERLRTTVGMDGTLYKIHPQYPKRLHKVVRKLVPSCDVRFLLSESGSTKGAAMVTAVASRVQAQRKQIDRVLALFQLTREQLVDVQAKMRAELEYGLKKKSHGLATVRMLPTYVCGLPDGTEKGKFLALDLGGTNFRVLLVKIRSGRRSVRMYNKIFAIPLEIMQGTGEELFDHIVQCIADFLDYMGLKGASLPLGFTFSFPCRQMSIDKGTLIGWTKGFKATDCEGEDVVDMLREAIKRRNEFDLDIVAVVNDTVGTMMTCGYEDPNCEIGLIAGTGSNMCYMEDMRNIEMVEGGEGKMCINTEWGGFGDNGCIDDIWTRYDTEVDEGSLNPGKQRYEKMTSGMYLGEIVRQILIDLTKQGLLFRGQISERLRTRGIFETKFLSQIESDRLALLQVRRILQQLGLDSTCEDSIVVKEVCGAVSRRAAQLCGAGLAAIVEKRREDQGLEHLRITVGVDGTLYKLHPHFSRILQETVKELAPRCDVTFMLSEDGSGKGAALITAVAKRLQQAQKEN
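Assay system: recombinant HKDC1 hexokinase; detection: coupled resazurin fluorescence, excitation 525 nm, emission 613 nm; benchmarks: DMSO-plus-enzyme-mix negative control, buffer-substituted positive control; compound dosing: single 20 µM dose; schedule: 90 min at room temperature in dark; also added: glucose plus 1 mM ATP as hexokinase substrates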
Diaph inh CS: inhibits diaphorase or chemically oxidizes, flagging diaphorase assay artifacts. diaphorase resazurin-to-resorufin fluorescence, NADH, 16 min; bacterial (C. kluyveri) enzyme, not human. inhibition, % at 20 µM. 190,000 tested, 0.69% active. AID 1217;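 active means primary screen inhibition at 20 µM above a set limit, cut at about 50% in these data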
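Test system: diaphorase enzyme from Clostridium kluyveri; amount: diaphorase at 0.14 U/mL in enzyme working solution; detection: fluorescence of resorufin formed from resazurin, Ex 544/Em 590 nm; times: reaction incubation of 16 min at room temperature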
PfG6PD inh: PfG6PD (Plasmodium falciparum) enzyme inhibition | PfGluPho enzyme, NADPH resazurin-diaphorase fluorescence | inhibition, % at 20 µM | 350,000 tested, 0.78% active | AID 504690;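 active means inhibition reaching at least a set limit at 20 µM in the primary screen, cut at about 59% in these data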
PfGluPho conf: confirmation of Plasmodium falciparum G6PD inhibitors. recombinant PfGluPho, NADPH-diaphorase-resazurin fluorescence. shares compounds with PfG6PD inh. 2,400 tested, 34% active. AID 504753. inhibition, % at 20 µM;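 active means inhibition of at least 50% at 20 µM in any single replicate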
Diaphorase 10uM: inhibits diaphorase or oxidizes, flagging false PfG6PD hits. diaphorase-coupled resazurin reduction, fluorescence, NADPH 10 uM. shares compounds with PfG6PD inh. inhibition, % at 20 µM. 820 tested, 39% active;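 active means average inhibition reaching 50% or more with the compound at 20 µM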;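 further: resorufin red fluorescence formed as diaphorase reduces resazurin using NADPH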
Diaph ctr 30uM: diaphorase inhibition or oxidation at 30 uM NADPH; shares compounds with PfG6PD inh; Diaphorase/resazurin coupled assay, resorufin fluorescence; inhibition, % at 20 µM; 820 tested, 29% active;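 active means inhibition averaging 50% or more, tested at 20 µM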
Numbers stand for hits.

How did CC1CCN(S(=O)(=O)c2ccc3c(c2)N(CC(=O)NCCCOC(C)C)C(=O)CS3)CC1 do in these assays?
HKDC1 inhibitor: inactive; PfG6PD inh: inactive

Results for CC(=O)OCC1=C(C(=O)O)N2C(=O)[C@@H](NC(=O)Cc3ccccc3)[C@H]2SC1 ?
HKDC1 inhibitor: inactive; PfG6PD inh: inactive

How did O=S(=O)(/N=S1\CC=CCN1S(=O)(=O)c1ccccc1)c1ccccc1 (centres undefined) do in these assays?
HKDC1 inhibitor: inactive; PfG6PD inh: 64; PfGluPho conf: inactive

Results for C/C(=N\Nc1ccc([N+](=O)[O-])cc1)c1cccc(N)c1 ?
G6PDH counter: inactive; TbHK1 inh: inactive; HKDC1 inhibitor: inactive; Diaph inh CS: inactive; PfG6PD inh: 111; PfGluPho conf: inactive

How did O=C(Nc1sc2c(c1C(=O)O)CCCC2)c1cccc(Cl)c1 do in these assays?
HKDC1 inhibitor: inactive; PfG6PD inh: 62; PfGluPho conf: inactive

How did Cc1ccc(N=C2C(=O)Nc3ccccc32)cc1 do in these assays?
HKDC1 inhibitor: inactive; PfG6PD inh: inactive

What do the screens show for `COCCn1c(=O)[nH]c2cc(C(=O)Nc3cc(C)cc(C)c3)ccc2c1=O`?
HKDC1 inhibitor: inactive; PfG6PD inh: inactive

How did COC(=O)COc1ccc2oc(=O)cc(-c3cc4ccccc4o3)c2c1 do in these assays?
HKDC1 inhibitor: inactive; PfG6PD inh: inactive

What do the screens show for `CC1(C)Cc2c(sc(NC(=O)c3ccccc3)c2C(=O)O)CO1`?
G6PDH counter: inactive; TbHK1 inh: inactive; HKDC1 inhibitor: inactive; Diaph inh CS: inactive; PfG6PD inh: 88; PfGluPho conf: inactive

Results for CC(C)n1cnc2c(NCc3ccccc3)cc(N[C@H](C)CO)cc21 ?
HKDC1 inhibitor: inactive; PfG6PD inh: 67.1; PfGluPho conf: inactive

How did CON=C1C=C(C)C(=O)C(C)=C1C do in these assays?
HKDC1 inhibitor: inactive; PfG6PD inh: inactive

What do the screens show for `O=C(O)c1cccc(-c2ccc(/C=N/Nc3ccc([N+](=O)[O-])cc3)o2)c1`?
TbHK1 inh: inactive; HKDC1 inhibitor: inactive; PfG6PD inh: inactive

Results for Cc1ccc(S(=O)(=O)Nc2ccc(O)c(Sc3ncn[nH]3)c2)cc1 ?
G6PDH counter: inactive; TbHK1 inh: inactive; HKDC1 inhibitor: inactive; Diaph inh CS: inactive; PfG6PD inh: inactive

What do the screens show for `[O-][N+](=Cc1ccccc1)c1ccc(Cl)cc1`?
HKDC1 inhibitor: inactive; PfG6PD inh: 87; PfGluPho conf: 92; Diaphorase 10uM: 62; Diaph ctr 30uM: inactive

What do the screens show for `O=c1[nH]c(/C=C/c2ccccc2Cl)c([N+](=O)[O-])c(=O)[nH]1`?
HKDC1 inhibitor: inactive; PfG6PD inh: inactive

How did Cc1ccc(CNC(=O)C(=O)NCC2OCCN2C(=O)c2ccc(Cl)cc2)cc1 (centres undefined) do in these assays?
G6PDH counter: inactive; TbHK1 inh: inactive; HKDC1 inhibitor: inactive; Diaph inh CS: inactive; PfG6PD inh: inactive

How did CCc1nnc(N/N=C/c2c(C)[nH]c3ccccc23)n1N do in these assays?
G6PDH counter: inactive; TbHK1 inh: inactive; HKDC1 inhibitor: inactive; Diaph inh CS: inactive; PfG6PD inh: 60; PfGluPho conf: inactive

How did CCC(C)N(CCNC(=O)c1ccc2c(c1)NC(=O)c1ccccc1S2)C1CCCCC1 (centres undefined) do in these assays?
HKDC1 inhibitor: inactive; PfG6PD inh: 76; PfGluPho conf: 93; Diaphorase 10uM: inactive; Diaph ctr 30uM: inactive

How did Cc1nnc(NC(=O)c2ccncc2)s1 do in these assays?
G6PDH counter: inactive; TbHK1 inh: inactive; HKDC1 inhibitor: inactive; Diaph inh CS: inactive; PfG6PD inh: inactive

Results for CN(C)CCNC(=O)c1cccc2ccc(-c3ccc(-c4ccccc4)cc3)nc12 ?
HKDC1 inhibitor: inactive; PfG6PD inh: 95.5; PfGluPho conf: inactive
